Screening results deposited in PubChem by several laboratories.
Shown are actives, neighbours in structure and some others; about 1.6% of the full set was active somewhere.
SR-BI DiI-HDL act: SR-BI HDL lipid transfer activation. CHO ldlA[mSR-BI] cells, DiI-HDL uptake fluorescence, 3 h; 100 = double the neutral-control signal. activation, % at 12.5 µM. 320,000 compounds, 0.096% hits;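 active means mean replicate activation of at least 60% and every replicate at or above 60%; inconclusive means mean or all-replicate condition met, but not both; inactive means mean below 60% and not all replicates reaching 60%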;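 further: 0% = median plate neutral-control signal and 100% = twice that signal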
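Assay system: LDL receptor-deficient CHO ldlA cells overexpressing murine SR-BI / Medium: BSA-supplemented, HEPES-buffered Ham's F12, pH 7.4 / Probe or stimulus: DiI-labelled HDL at 10 µg/mL final / Timing: compound with DiI-HDL co-incubation, 3 h at 37 °C / Technique: bottom-read cell fluorescence after medium removal, ex 550/em 595 nm / Measure: HDL uptake via cellular fluorescence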
TAG inh: triacylglycerol accumulation inhibition; H9c2 cells, Nile Red lipid (TAG) fluorescence; cells loaded with 200 µM oleic acid; inhibition, % at 12.5 µM; 230,000 compounds, 0.66% hits; AID 651582;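 active means pattern-corrected inhibition of lipid staining of at least 50% with the nuclear-stain viability signal not falling by more than 50%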;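 further: 0% = DMSO wells and 100% = triacsin C control wells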
A1 inh: inhibitors of the anti-apoptotic protein A1, read as caspase activation. MEF A1-2A-BIM cells, Caspase-Glo 3/7 luminescence, 3 h; percent of clofoctol response, vehicle zero. caspase activation, % (concentration not given with the values). 330,000 compounds, 0.066% hits;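 active means over half of replicate activation scores above 10%, or exactly half above 10 with the replicate mean above 10; inconclusive means replicate mean below 10 yet half the replicates above 10; inactive means over half of replicates below 10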
SR-BI DiI inh: blocks mouse SR-BI lipid uptake from DiI-HDL | Q61009 | ldlA[mSR-BI] CHO cells, DiI-HDL uptake fluorescence, 3 h | inhibition, % at 12.5 µM | 320,000 compounds, 0.96% hits;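 active means mean replicate inhibition of at least 70% and a set share of replicates each scoring 70 or more; inconclusive means meets just one of the two criteria; inactive means fails both criteria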;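 further: 0% = median of neutral control wells and 100% = median of positive control wells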
Target sequence (Q61009 whole entry, looked up): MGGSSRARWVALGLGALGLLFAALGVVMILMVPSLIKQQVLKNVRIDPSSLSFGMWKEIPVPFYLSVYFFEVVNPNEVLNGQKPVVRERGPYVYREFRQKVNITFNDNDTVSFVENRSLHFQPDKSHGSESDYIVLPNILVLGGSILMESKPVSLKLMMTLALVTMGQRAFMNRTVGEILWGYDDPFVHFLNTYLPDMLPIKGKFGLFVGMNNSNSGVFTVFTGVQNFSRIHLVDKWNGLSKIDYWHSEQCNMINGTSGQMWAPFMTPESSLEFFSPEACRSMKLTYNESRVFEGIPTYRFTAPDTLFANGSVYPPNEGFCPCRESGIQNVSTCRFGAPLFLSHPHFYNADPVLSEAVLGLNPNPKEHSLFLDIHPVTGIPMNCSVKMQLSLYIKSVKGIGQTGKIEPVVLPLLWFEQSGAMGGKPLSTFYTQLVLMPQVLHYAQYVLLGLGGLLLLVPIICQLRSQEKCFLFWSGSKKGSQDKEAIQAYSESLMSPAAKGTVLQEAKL
Vif imaging: HIV Vif inhibition; HEK293T cells, Vif self-association by quenched fluorescence, imaging, 24 h; inhibition, % at 7.49 µM; 340,000 compounds, 0.35% hits; AID 602346; in the data active means inhibition above about 50%, passing the limit was not always enough; inconclusive means no clear call, values can overlap the other calls; inactive means below about 31%
* = called active by the depositor; ? = inconclusive; . = not tested or not shown.

SMILES	SR-BI DiI-HDL act	TAG inh	A1 inh	SR-BI DiI inh	Vif imaging
CC(C)Cn1c(N)c(C(=O)COC(=O)c2cc(C(F)(F)F)nc3c(C(F)(F)F)cccc23)c(=O)n(C)c1=O	.	.	-1.3	.	.
COc1ccc(C(=O)Nc2cccc(-c3ccc(N4CCOCC4)nn3)c2)cc1OC	-75.3	-0.6	0.2	75.3*	-14.4
C=CCCC(=O)Nc1nc(C)c(-c2csc(Nc3cccc(OC)c3)n2)s1	-86.9	34.5	0.1	87.0*	3.4
Cc1ccn2c(/C=N/OCc3cccc(F)c3)c(-c3ccc(Cl)cc3)nc2c1	-77.6	39.2	-0.5	77.6*	1.8
COc1cccc(/C=N/Nc2ncnc3scc(-c4ccccc4)c23)c1O	-115.3	.	-1.3	115.2*	-0.7
C/C(CC(=O)Nc1ccc(Cl)c(C(F)(F)F)c1)=N\NC(=O)c1cc2ccccc2cc1O	-111.7	.	0.1	111.8*	-6.2
COc1cccc(/C=N/n2nnnc2N)c1O	-3.3	4.3	0.2	3.3	-1.6
Cc1ccc(C(=O)NNC(=O)C2CCN(S(=O)(=O)c3ccc(Cl)cc3)CC2)cc1	-3.0	.	-0.5	3.0	0.8
COc1ccccc1N1CN(S(=O)(=O)c2ccc(C)cc2)c2nc3ccccc3nc21	-2.4	-8.5	-0.3	2.4	-4.5
Oc1ccc(C=NNc2ccccn2)c(O)c1	2.9	52.6*	.	-2.9	11.5
CCOC(=O)c1cc2nc(Nc3ccc(OC)cc3)sc2s1	-72.3	.	-0.1	72.3*	-14.4
CCOC(=O)C1CCN(C(=O)Nc2ccc(Cl)cc2Cl)CC1	-79.5	.	-0.2	79.5*	-8.2
CN(CC(=O)Nc1cccc(F)c1)C(=O)c1cccc(S(=O)(=O)N2CC3(C)CC2CC(C)(C)C3)c1 (configuration not stated)	0.0	-19.5	-0.2	0.0	1.7
O=C(Nc1ccc2nc3n(c(=O)c2c1)CCCCC3)C(=O)N1CCN(c2ccc(F)cc2)CC1	8.3	.	0.1	-8.3	-6.3
COc1cc(C(=O)N2CCN(c3cccc(C)c3C)CC2)cc(OC)c1OC	-21.9	55.7*	2.1	21.9	16.0
COc1ccc2[nH]c(CN3CCN(C(C)C)C(CCO)C3)c(C)c2c1 (configuration not stated)	11.5	6.7	0.8	-11.5	64.2*
NC(=O)NCCC1=CCCCC1	93.5*	-10.0	-0.9	-93.5	1.8
CCc1ccc(C2C(C#N)=C(N)SC(N)=C2C#N)cc1	3.2	.	0.9	-3.2	3.4
C#CCOCCOCCOCCNc1nc(N2CCN(C(=O)CCCCCCCCCCNC(=O)[C@H](CCCCN)n3cc(CCCC(=O)O)nn3)CC2)nc(N2CCN(C(=O)CCCCCCCCCCNC(=O)[C@H](CCCN=C(N)N)n3cc(C[C@@H](C)CC)nn3)CC2)n1	-80.2	-18.2	?	80.2*	12.2
COc1ccc(O)c(/C=N/NC(=O)c2c(C)nnn2-c2nonc2N)c1	-100.6	-11.5	0.5	100.6*	1.8
CN(Cc1ccc(Cl)s1)C(=O)CCl	8.2	65.4*	0.1	-8.2	-1.1
C[C@H](CO)N1C[C@H](C)[C@@H](CN(C)C(=O)Nc2ccc3c(c2)OCO3)Oc2ccc(NC(=O)Nc3ccc4c(c3)OCO4)cc2C1=O	5.5	-3.7	-0.1	-5.5	-1.6
CC[C@]12c3[nH]c4ccc(Cl)cc4c3CCN1C(=O)[C@@H](CC(=O)NCc1ccc(OC)c(OC)c1)C[C@@H]2C(=O)N1CCN(C(=O)c2ccco2)CC1	-78.1	2.1	.	78.1*	-7.5
O=C(CN1CCN(c2ccc(O)cc2)CC1)Nc1ccc2c(c1)OCCCO2	-75.1	-9.0	1.7	75.1*	-14.8
COc1ccc(OC)c(Cc2nnc(CCC(=O)NCc3ccsc3)o2)c1	-8.3	3.2	-1.9	8.3	-7.8
SMILES	SR-BI DiI-HDL act	TAG inh	A1 inh	SR-BI DiI inh	Vif imaging
COC(=O)c1cccc(NC(=S)NCCC2=CCCCC2)c1	-62.0	.	-0.4	62.0	55.1*
C/C(=N\Nc1c([N+](=O)[O-])c(C)nn1C)c1ccc(F)cc1F	-11.8	-8.7	0.0	11.8	0.3
Cc1cc(C(=O)Nc2c(F)c(F)c(F)c(F)c2F)n(-c2ccccc2)n1	5.4	.	0.5	-5.4	72.9*
COc1cc(COc2ccc(S(=O)(=O)N3CCOCC3)cc2[N+](=O)[O-])ccc1OC(F)F	-24.9	0.8	.	24.9	57.4*
CN(C(=O)C(C)(C)C)c1ccc(OCC(=O)N2CCc3ccccc3C2)cc1	-94.8	.	-0.5	94.8*	-6.6
CCOC(=O)c1nc(NCc2cccc(OC)c2)c2ccccc2n1	-28.9	.	0.4	28.9	.
O=C(c1cc[n+]([O-])cc1)N1CCCC(N2CCN(c3cccc(C(F)(F)F)c3)CC2)C1 (configuration not stated)	-12.5	9.5	-0.4	12.5	-0.7
CCc1ccccc1NC(=O)CNC(=O)CSC(=S)N1CCCC1	12.6	0.3	-0.7	-12.6	-1.4
CCN(CC)C(=O)Cn1cc(C(=O)C(=O)Nc2ccc3c(c2)OCCO3)c2ccccc21	-76.9	28.3	-0.3	77.0*	-2.7
CCOC(=O)CN1C(=O)N[C@@H](c2ccccc2)C(C(C)=O)=C1C	13.4	4.2	0.2	-13.4	-9.4
CS(=O)(=O)c1sc(C#N)c2c1C(=O)CC(c1ccccc1)C2 (configuration not stated)	-16.4	92.6*	56.6*	16.4	-0.7
CC(=O)Nc1ccc(NC(=O)CSc2nc3[nH]ncc3c(=O)n2-c2ccccc2)cc1	-5.2	.	0.2	5.2	-0.4
CC(=O)c1cccc(NC(=O)/C=C/c2ccc([N+](=O)[O-])s2)c1	-69.9	47.1	.	69.9	20.9
CCOC(=O)C1(Cc2cccc(OC)c2)CCN(CCO)CC1	24.0	-3.9	0.3	-24.0	66.3*
O=C(COC(=O)c1cc(Cl)ccc1[N+](=O)[O-])NC1CC1	-4.5	2.6	-1.1	4.5	55.6*
CCOC(=O)CNC(=O)CSc1nc(Cc2ccccc2)nc2ccccc12	-11.5	.	-0.5	11.5	2.0
CSc1sc(C(=O)NNC(C)=O)c2c1C1(CCC2)SCCS1	-6.6	7.9	0.0	6.6	3.1
CC(C)NC(=O)[C@H]1N2C(=O)c3ccccc3C2SC1(C)C (some centres not stated)	-3.0	.	-1.3	3.0	-1.7
O=C(COC(=O)C12CC3CC(CC(O)(C3)C1)C2)Nc1ccc(Cl)c(S(=O)(=O)N2CCOCC2)c1	-5.1	3.4	0.6	5.1	26.3
Nc1ccc(C(=O)N/N=C\c2cc(N=Nc3cccc4ccccc34)ccc2O)cc1	-122.3	56.4*	0.3	122.2*	?
C#CCOCCOCCOCCNc1nc(N2CCN(C(=O)CCCCCCCCCCNC(=O)Cn3cc(CCCCCN)nn3)CC2)nc(N2CCN(C(=O)CCCCCCCCCCNC(=O)[C@H](CO)n3cc(CCCCCN)nn3)CC2)n1	28.7	1.1	1.3	-28.7	53.5*
O=C(O)CN1C(=O)C(=O)N(Cc2ccc(C(F)(F)F)cc2)C1=O	3.9	.	0.1	-3.9	.
COCCNC(=O)/C(C#N)=C/c1cn(CC(=O)NCc2ccco2)c2ccccc12	-13.4	-10.8	0.7	13.4	22.0
Fc1cccc(NC(=S)NCc2ccc(Cl)cc2)c1	-5.3	-8.7	1.2	5.3	12.7
CC(NC(=O)C(CC(=O)OC(C)(C)C)NC(=O)OC(C)(C)C)C(N)=O (configuration not stated)	6.6	.	-0.4	-6.6	55.0*
